Laboratory results from ChEMBL document CHEMBL4316652, “Kenalactams A-E, Polyene Macrolactams Isolated from Nocardiopsis CG3” (J Nat Prod, 2019).
In brackets after ≈: the same amount, converted by molar mass. Activity calls are given as the source filed them. The rule behind the calls is not given here.

What was measured:
PC-3 = assay: Cytotoxicity against human PC3 cells measured after 5 days by MTT assay; type: functional, cell-based; conditions: PC-3, 120 h
Mucor hiemalis = assay: Antifungal activity against Mucor hiemalis DSM 2656 by serial dilution method; type: functional
In short: (§1)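 Fungi were tested by serial dilution in MYG medium (1.0% phytone peptone, 1.0% glucose, 50 mM HEPES, pH 7.0). The top well held 67 μg/mL final, from a 1 mg/mL stock. Methanol served as negative control. The MIC was recorded.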

SK-OV-3 = assay: Cytotoxicity against human SKOV3 cells measured after 5 days by MTT assay; type: functional, cell-based; conditions: SK-OV-3, 120 h
Escherichia coli = assay: Antibacterial activity against Escherichia coli DSM1116 by serial dilution method; type: functional
L929 = assay: Cytotoxicity against mouse L929 cells measured after 5 days by MTT assay; type: cell-based
Bacillus subtilis = assay: Antibacterial activity against Bacillus subtilis DSM10 by serial dilution method; type: functional
Hepatitis C virus = assay: Antiviral activity against HCV JC1 infected in human Huh7.5 cells assessed as reduction in viral infection treated for 4 hrs followed by compound washout and measured after 3 days by luciferase reporter gene assay; type: functional, organism-based; conditions: Hepacivirus hominis
In short: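 Huh-7.5 cells were electroporated with the Luc-Jc1 reporter virus in the presence of compound. After 4 h the inoculum was removed, and the monolayers were washed three times with PBS and given fresh compound-free medium. Cells were lysed at 3 days for luciferase read-out. Runs were in duplicate, reported as mean and standard deviation.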

A549 = assay: Cytotoxicity against human A549 cells measured after 5 days by MTT assay; type: functional, cell-based; conditions: A549, 120 h
KB 3-1 = assay: Cytotoxicity against human KB3-1 cells measured after 5 days by MTT assay; type: functional, cell-based
Candida albicans [1] = assay: Antifungal activity against Candida albicans DSM 1665 by serial dilution method; type: functional; in short: as §1
Staphylococcus aureus = assay: Antibacterial activity against Staphylococcus aureus Newman by serial dilution method; type: functional
MCF7 = assay: Cytotoxicity against human MCF7 cells measured after 5 days by MTT assay; type: functional, cell-based; conditions: MCF7, 120 h
Trypanosoma brucei = assay: Antimicrobial activity against Trypanosoma brucei; type: functional
Candida albicans [2] = assay: Antifungal activity against amphotericin B-resistant Candida albicans; type: functional
In short: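 Broth serial dilution MIC in 96-well plates using MYG medium for fungi (1.0% phytone peptone, 1.0% glucose, 50 mM HEPES, pH 7.0). Compounds were added as 20 µL aliquots of a 1 mg/mL stock, giving 67 μg/mL final in the first well. Methanol served as negative control.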

[3] = Mus musculus, L929, 120 h, read-out: IC50
[4] = Homo sapiens, KB 3-1, 120 h, read-out: IC50

Row | Compound | IC50 (PC-3) [µM] | MIC (Mucor hiemalis) | IC50 (SK-OV-3) [µM] | MIC (Escherichia coli) | MIC (Bacillus subtilis) | Activity (Hepatitis C virus) | IC50 (A549) [µM] | IC50 (KB 3-1; [4]) [µM] | MIC (Candida albicans [1]) | MIC (Staphylococcus aureus) | other results
1 | CC1=C\C=C\C=C\C=C/C=C\[C@H](C)CNC(=O)/C(C)=C/C=C/C=C/C=C\C=C/[C@H](C)CNC(=O)\C(C)=C\1 | 5 | inactive | 10 | inactive | inactive | Active | 32.1 | 5.4 | inactive | 16.7 µg/mL (≈ 33.5 µM) | IC50 (L929; [3]): 42.2 µM; IC50 (MCF7): 18.1 µM
2 | C/C1=C/C=C/C(C)=C/C=C/C=C\C=C/[C@H](C)CNC(=O)/C(C)=C/C=C/C(C)=C/C=C/C=C\C=C/[C@H](C)CNC1=O |  | inactive |  | inactive | inactive | Active |  |  | inactive |  | 
3 | CC1=C/[C@H](O)[C@H](O)\C=C/C=C/C=C/C=C\C=C/[C@H](C)CNC(=O)\C=C/C=C/1 |  | inactive |  | inactive | inactive | inactive |  |  | inactive | inactive | 
4 | CC1=C\C=C\C[C@H](C)NC(=O)/C=C/C=C/C=C/[C@H](C)[C@@H](O)[C@H](O)[C@@H](O)C[C@@H](O)/C=C\C=C\C(C)=C\1 |  |  |  |  |  |  |  |  |  |  | MIC (Trypanosoma brucei): 0.8 µM (≈ 0.387 µg/mL)
5 | CC1=C\C=C\C=C/C=C\[C@H](C)CNC(=O)/C(C)=C/C=C/C(C)=C/C=C/C=C\C=C/[C@H](C)CNC(=O)\C(C)=C\C=C\1 | 2.1 |  | 5.5 |  |  |  | 6.5 | 2.4 |  | 66.7 µg/mL (≈ 124 µM) | IC50 (L929; l929): Non-Toxic
6 | CN(C)[C@@H]1C(O)=C(C(N)=O)C(=O)[C@@]2(O)C(O)=C3C(=O)c4c(O)cccc4[C@@](C)(O)[C@H]3[C@H](O)[C@@H]12 [OXYTETRACYCLINE] |  |  |  | 1.66 µg/mL (≈ 3.61 µM) | 2.08 µg/mL (≈ 4.52 µM) |  |  |  |  | 0.05 µg/mL (≈ 0.109 µM) | 
7 | CC1=C\C=C\C=C\C(C)CNC(=O)/C=C(O)/C=C/C(C)=C/C=C/C(O)C(O)C(O)C(=O)/C=C\C=C\1 (stereo unspecified) |  |  |  |  |  |  |  |  |  |  | MIC (Candida albicans [2]): 4 µg/mL (≈ 8.31 µM)
8 | C\C1=C/C=C/C=C/C=C\C=C/[C@H](C)CNC(=O)/C(C)=C/C=C/C=C/C=C\C=C/[C@H](C)CNC1=O | 6.3 | 66.7 µg/mL (≈ 145 µM) | 14.2 | inactive | inactive | Active | 16.3 | 6.8 | 66.7 µg/mL (≈ 145 µM) | 66.7 µg/mL (≈ 145 µM) | IC50 (L929; [3]): 32.8 µM; IC50 (MCF7): 16.4 µM
9 | NYSTATIN |  | 4.16 µg/mL |  |  |  |  |  |  | 8.8 µg/mL |  | 
10 | CC1=C/[C@H](O)[C@H](O)\C=C/C=C/C=C/C=C\C=C/[C@H](C)CNC(=O)/C=C/C=C/1 |  |  |  |  |  |  |  |  |  |  | IC50 (L929; l929): Non-Toxic; IC50 (KB 3-1; kb 3-1): Not Active
11 | C/C(=C\c1csc(C)n1)[C@@H]1C[C@@H]2O[C@]2(C)CCC[C@H](C)[C@H](O)[C@@H](C)C(=O)C(C)(C)[C@@H](O)CC(=O)O1 [PATUPILONE] | 0.0022 |  | 0.00024 |  |  |  | 0.004 | 5.3e-05 |  |  | IC50 (L929; [3]): 0.00075 µM; IC50 (MCF7): 7.4e-05 µM
